Data set [1] has as its target T1, GABA-A receptor; alpha-3/beta-3/gamma-2 (Homo sapiens, UniProt P18507+P28472+P34903).
T1 sequence (P18507 whole entry): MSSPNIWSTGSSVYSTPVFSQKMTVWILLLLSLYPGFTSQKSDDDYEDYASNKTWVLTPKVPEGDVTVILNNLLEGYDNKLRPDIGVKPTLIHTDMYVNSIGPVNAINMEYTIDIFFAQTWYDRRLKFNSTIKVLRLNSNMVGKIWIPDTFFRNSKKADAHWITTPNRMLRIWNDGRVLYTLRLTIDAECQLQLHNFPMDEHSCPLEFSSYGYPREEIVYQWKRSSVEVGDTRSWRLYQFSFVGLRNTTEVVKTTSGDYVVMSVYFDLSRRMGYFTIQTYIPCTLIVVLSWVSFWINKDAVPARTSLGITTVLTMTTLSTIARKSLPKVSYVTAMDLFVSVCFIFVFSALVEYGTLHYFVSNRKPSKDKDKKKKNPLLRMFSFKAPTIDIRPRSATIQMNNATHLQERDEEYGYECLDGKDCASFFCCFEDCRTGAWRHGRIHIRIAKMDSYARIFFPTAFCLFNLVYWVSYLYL
T1 sequence (P28472 whole entry): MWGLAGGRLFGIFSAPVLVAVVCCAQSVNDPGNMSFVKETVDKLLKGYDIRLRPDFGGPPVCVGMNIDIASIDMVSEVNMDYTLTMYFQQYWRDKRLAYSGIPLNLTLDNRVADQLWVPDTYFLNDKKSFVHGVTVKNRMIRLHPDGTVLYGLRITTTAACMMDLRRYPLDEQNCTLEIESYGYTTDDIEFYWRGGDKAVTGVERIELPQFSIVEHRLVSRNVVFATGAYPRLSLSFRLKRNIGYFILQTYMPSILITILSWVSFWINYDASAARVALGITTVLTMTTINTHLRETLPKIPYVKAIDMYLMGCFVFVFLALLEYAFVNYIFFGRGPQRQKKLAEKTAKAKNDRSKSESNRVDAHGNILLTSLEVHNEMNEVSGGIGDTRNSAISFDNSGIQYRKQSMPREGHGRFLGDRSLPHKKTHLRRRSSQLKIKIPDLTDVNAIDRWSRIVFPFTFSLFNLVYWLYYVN
T1 sequence (P34903 whole entry): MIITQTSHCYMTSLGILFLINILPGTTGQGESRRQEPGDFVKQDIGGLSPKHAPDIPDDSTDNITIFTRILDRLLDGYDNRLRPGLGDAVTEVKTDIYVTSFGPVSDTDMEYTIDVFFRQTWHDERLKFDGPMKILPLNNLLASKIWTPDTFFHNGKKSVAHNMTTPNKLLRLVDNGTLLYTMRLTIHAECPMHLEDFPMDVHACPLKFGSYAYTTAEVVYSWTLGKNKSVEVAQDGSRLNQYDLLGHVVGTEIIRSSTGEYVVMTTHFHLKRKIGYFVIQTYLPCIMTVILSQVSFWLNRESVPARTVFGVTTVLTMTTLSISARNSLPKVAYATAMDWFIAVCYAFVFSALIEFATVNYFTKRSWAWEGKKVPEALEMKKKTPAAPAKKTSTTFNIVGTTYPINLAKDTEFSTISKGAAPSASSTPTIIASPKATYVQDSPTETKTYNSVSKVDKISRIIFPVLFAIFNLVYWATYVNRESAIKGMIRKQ
The experiment in a line: Binding affinity to human GABAA alpha3beta3gamma2 receptor expressed in HEK293 cells assessed as GABA-induced membrane potential change preincubated for 3 mins followed by addition of GABA measured after 3 mins by FLIPR assay. Type of data set: cell-based. Summed up:
(§1)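 Stably transfected HEK293T cells expressing α1β3γ2 (n = 2) or α3β3γ2 (n = 1) GABAARs. Membrane potential was read as fluorescence changes on a FLIPR Tetra, and EC50 was derived.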

The subject of data set [2] is Liver. The experiment in a line: Metabolic stability in human liver microsomes assessed as compound remaining at 4 uM measured after 30 mins in presence of NADPH by LC-MS/MS analysis. To be noted: 0.5 h. Type of data set: ADME, microsome. A digest of the protocol: (§2)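 Human, mouse or rat liver microsomes were incubated with compound at 4 μM final for 30 min at 37 °C (n = 1). Percent of parent remaining was quantified by LC-MS/MS.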
In general terms: Liver microsomes are a subcellular fraction often used to study metabolism.

The subject of data set [3] is Liver. The data set is described as follows: Metabolic stability in mouse liver microsomes assessed as compound remaining at 4 uM measured after 30 mins in presence of NADPH by LC-MS/MS analysis. Type of data set: ADME, microsome. Particulars: 0.5 h. A digest of the protocol:
as §2

In data set [4] the test system is Liver. The data set is described as follows: Metabolic stability in rat liver microsomes assessed as compound remaining at 4 uM measured after 30 mins in presence of NADPH by LC-MS/MS analysis. It is filed as ADME, microsome. Particulars: 0.5 h. A digest of the protocol:
as §2

A short description of data set [5]: Cytotoxicity against HEK293T cells assessed as viable cells measured after 18 hrs by CellTiter-Glo assay. Type of data set: cell-based, HEK-293T. To be noted: human, read-out: LD50. A digest of the protocol: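 HEK293T cells were exposed to compound for 18 h (n = 4). Viable cells were quantified with CellTiter-Glo, and LD50 was derived.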
Background: ATP-based viability assays read luminescence as a measure of living cells.

Data set [6] concerns the target T2, GABA-A receptor; alpha-1/beta-3/gamma-2 (Homo sapiens, UniProt P14867+P18507+P28472).
T2 sequence (P14867 whole entry): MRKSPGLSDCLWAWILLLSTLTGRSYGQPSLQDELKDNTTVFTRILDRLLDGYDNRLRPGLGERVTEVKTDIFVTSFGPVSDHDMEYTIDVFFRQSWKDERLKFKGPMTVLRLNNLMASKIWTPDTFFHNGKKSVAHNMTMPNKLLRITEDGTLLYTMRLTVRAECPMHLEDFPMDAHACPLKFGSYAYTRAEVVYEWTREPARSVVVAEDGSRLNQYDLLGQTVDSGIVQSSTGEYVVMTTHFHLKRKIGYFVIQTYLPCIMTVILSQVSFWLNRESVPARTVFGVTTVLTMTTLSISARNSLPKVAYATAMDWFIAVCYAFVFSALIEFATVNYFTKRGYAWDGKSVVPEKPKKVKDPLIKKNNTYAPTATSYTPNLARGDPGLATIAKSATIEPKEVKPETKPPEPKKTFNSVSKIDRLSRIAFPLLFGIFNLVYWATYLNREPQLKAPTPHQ
T2 sequence (P18507 whole entry): T1 sequence (P18507 whole entry)
T2 sequence (P28472 whole entry): T1 sequence (P28472 whole entry)
The data set is described as follows: Binding affinity to human GABAA alpha1beta3gamma2 receptor expressed in HEK293 cells assessed as GABA-induced membrane potential change preincubated for 3 mins followed by addition of GABA measured after 3 mins by FLIPR assay. Type of data set: cell-based. Summed up:
as §1

Data set [7] can be described thus: Total plasma concentration in Sprague-Dawley rat at 10 mg/kg, po measured after 60 mins by LC-MS/MS analysis. It is filed as ADME, organism-based. Summed up: (§3)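 Sprague-Dawley rats (n = 3 per time point) were given 10 mg/kg p.o. Total plasma concentrations were taken at 15, 30, 60 and 120 min. Brain levels of the dosed ligand and of the carboxylic acid metabolite were taken at 60 or 120 min.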

Data set [8] is described as follows: Drug uptake in Sprague-Dawley rat brain at 10 mg/kg, po measured after 60 mins by LC-MS/MS analysis. It is filed as ADME, organism-based. Particulars: read-out: Drug uptake. Summed up:
as §3

Data set [9] deals with Mus musculus. The experiment in a line: Anxiolytic-like activity in Swiss Webster mouse marble burying model of anxiety assessed as suppression of marble burying activity at 10 mg/kg, ip administered 30 mins prior to test relative to vehicle-control. It is filed as functional, organism-based. A digest of the protocol:
(§4)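 Male NIH Swiss Webster mice (n = 10) received vehicle or compound at 10 or 30 mg/kg i.p. 30 min before marble burying testing. Sedation-like behaviour was noted by observation. Analysis was ANOVA with Dunnett's test vs vehicle.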

Data set [10] has as its system Mus musculus. The experiment in a line: Anxiolytic-like activity in Swiss Webster mouse marble burying model of anxiety assessed as suppression of marble burying activity at 30 mg/kg, ip administered 30 mins prior to test relative to vehicle-control. Type of data set: functional, organism-based. A digest of the protocol:
as §4

Data set [11] has as its system Mus musculus. The data set is described as follows: Toxicity in Swiss Webster mouse assessed as sedation-like behavior at 30 mg/kg, ip measured after 30 mins. It is filed as organism-based. To be noted: in vivo, 0.5 h. A digest of the protocol: as §4
Data set [12] deals with Mus musculus. The experiment in a line: Toxicity in Swiss mouse assessed as change in motor coordination by measuring number of falls from the rotating rod at 10 mg/kg, ip administered 30 mins prior to testing measured for 2 mins by rotarod test relative to control. To be noted: in vivo. It is filed as organism-based. A digest of the protocol: (§5)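 The same mice used for marble burying were placed on a rotarod at 4 r.p.m. for 2 min. No fall was scored success, one fall partial, and two falls failure.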

For data set [13], the system named is Mus musculus. The experiment in a line: Toxicity in Swiss mouse assessed as change in motor coordination by measuring number of falls from the rotating rod at 30 mg/kg, ip administered 30 mins prior to testing measured for 2 mins by rotarod test relative to control. It is filed as organism-based. Particulars: in vivo. Summed up:
as §5

The test system of another data set is Rattus norvegicus. The data set is described as follows: Toxicity in water-deprived Sprague-Dawley rat assessed as effect on water drinking time during nonpunished period at 20 mg/kg, po by Vogel conflict test. Type of data set: organism-based. Particulars: in vivo. A digest of the protocol:
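Water-deprived male Sprague-Dawley rats (n = 6–8) drank during unpunished and punished periods, with licking suppressed by mild shock in punished periods. Compounds were given 30 min before testing. Analysis was ANOVA with Dunnett's test.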

Calls of active or inactive are those of the source. No cut-off for these calls is given here. Some results are limits rather than exact numbers.

One may read the EC50 as the concentration needed to bring the measured effect to its halfway point. Turning to `C#Cc1ccc2c(c1)C(c1ccccn1)=NCc1c(-c3nc(CC)no3)ncn1-2`, the EC50 is 3.02 µM in data set [1] and above 20 µM in data set [6]. The results for the Stability in the data set on Liver [2], with Liver [3] and in the data set on Liver [4] were 91%, 92% and 97%, respectively. Further, in data set [5], the CC50 at 18 h was above 100 µM. For the same compound, the concentration at 1 h was 1720 nM in data set [7] and 3090 nM in data set [8]. In addition, the result in the data set on Mus musculus [9] and in the data set with Mus musculus [10] was Active. For the same compound, the Activity result in the data set with Mus musculus [11], with Mus musculus [12] and with Mus musculus [13] was “Toxic” throughout.
With `CNC1=Nc2ccc(Cl)cc2C(c2ccccc2)=[N+]([O-])C1` [CHLORDIAZEPOXIDE], the Activity result in the data set on Rattus norvegicus is on record as “Non-Toxic”.

These data come from ChEMBL document CHEMBL4041524, “Synthesis and Characterization of a Novel γ-Aminobutyric Acid Type A (GABAA) Receptor Ligand That Combines Outstanding Metabolic Stability, Pharmacokinetics, and Anxiolytic Efficacy” (J Med Chem, 2016).
